Laboratory results reported in ChEMBL document CHEMBL1157197, “Design, synthesis and trypanocidal activity of lead compounds based on inhibitors of parasite glycolysis” (Bioorg Med Chem, 2008).
pEC50, pIC50: −log10 of the molar value.

Key:
[1] = tested on: Trypanosoma brucei; experiment: Antiparasitic activity against Trypanosoma brucei strain 427; format: functional; conditions: read-out: ED50 (the source's name)
How it was run: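 Cultured bloodstream-form Trypanosoma brucei brucei strain 427 exposed to compounds in vitro; ED50 reported.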

[2] = target: T1, ATP-dependent 6-phosphofructokinase (Trypanosoma brucei) (UniProt O15648); experiment: Inhibition of Trypanosoma brucei phosphofructokinase assessed as enzyme residual activity at 1 mM
T1 sequence (whole entry): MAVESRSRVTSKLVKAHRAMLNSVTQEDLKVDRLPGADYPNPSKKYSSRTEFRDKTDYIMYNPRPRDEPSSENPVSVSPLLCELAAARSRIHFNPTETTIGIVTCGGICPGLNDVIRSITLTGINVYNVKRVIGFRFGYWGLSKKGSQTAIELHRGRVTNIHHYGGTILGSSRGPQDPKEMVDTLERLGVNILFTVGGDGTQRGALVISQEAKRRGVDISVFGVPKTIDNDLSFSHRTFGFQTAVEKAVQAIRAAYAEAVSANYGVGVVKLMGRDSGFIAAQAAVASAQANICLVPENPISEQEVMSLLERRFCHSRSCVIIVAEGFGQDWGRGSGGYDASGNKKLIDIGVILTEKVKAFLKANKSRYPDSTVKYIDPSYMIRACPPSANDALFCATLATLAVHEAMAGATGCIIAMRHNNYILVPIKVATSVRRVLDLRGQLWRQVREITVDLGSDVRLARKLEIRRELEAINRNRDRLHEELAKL

[3] = target: T2, ATP-dependent 6-phosphofructokinase (Trypanosoma brucei, UniProt O15648); experiment: Inhibition of Trypanosoma brucei phosphofructokinase
T2 sequence (O15648 whole entry): T1 sequence (whole entry)

[4] = target: T3, Pyruvate kinase (Leishmania mexicana) (UniProt Q27686); experiment: Inhibition of Leishmania mexicana pyruvate kinase assessed as enzyme residual activity at 5 mM
T3 sequence (whole entry): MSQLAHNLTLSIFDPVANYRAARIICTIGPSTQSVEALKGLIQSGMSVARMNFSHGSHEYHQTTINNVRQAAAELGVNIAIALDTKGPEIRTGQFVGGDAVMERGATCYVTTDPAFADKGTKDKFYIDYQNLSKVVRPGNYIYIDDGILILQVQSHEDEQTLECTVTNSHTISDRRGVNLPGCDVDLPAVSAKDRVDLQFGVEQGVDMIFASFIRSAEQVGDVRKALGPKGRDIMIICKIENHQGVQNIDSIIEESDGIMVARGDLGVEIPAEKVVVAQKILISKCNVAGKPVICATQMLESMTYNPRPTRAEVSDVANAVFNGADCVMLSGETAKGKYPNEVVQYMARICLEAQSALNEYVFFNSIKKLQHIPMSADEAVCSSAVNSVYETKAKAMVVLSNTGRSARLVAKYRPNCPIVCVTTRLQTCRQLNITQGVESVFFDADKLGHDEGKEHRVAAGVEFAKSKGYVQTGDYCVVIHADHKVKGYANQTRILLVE

[5] = target: T4, Pyruvate kinase (Leishmania mexicana, UniProt Q27686); experiment: Inhibition of Leishmania mexicana pyruvate kinase
T4 sequence (Q27686 whole entry): T3 sequence (whole entry)

[6] = target: T1, ATP-dependent 6-phosphofructokinase (Trypanosoma brucei); experiment: Inhibition of Trypanosoma brucei phosphofructokinase assessed as enzyme residual activity at 5 mM

SMILES | pEC50 [1] | Activity [2] [%] | pIC50 [3] | Activity [4] [%] | pIC50 [5] | Activity [6] [%]
C=CCNC(=O)[C@H]1O[C@H](CNCc2ccc(Cl)c(Cl)c2)[C@@H](O)[C@@H]1O | 3.96 | 2 | 4.30 | – | – | –
CCCCCCNC[C@H]1O[C@H](CO)[C@@H](O)[C@@H]1O | 3.40 | – | – | 40 | – | –
OC[C@H]1O[C@H](CNC2CCCCCC2)[C@@H](O)[C@@H]1O | 2.73 | – | – | 19 | 4.15 | 63
OC[C@H]1O[C@H](CNCc2ccc(Cl)c(Cl)c2)[C@@H](O)[C@@H]1O | 3.89 | – | 3.39 | 43 | – | 5
O=C(Nc1cccc([N+](=O)[O-])c1)[C@H]1O[C@H](CNCc2ccc(Cl)c(Cl)c2)[C@@H](O)[C@@H]1O | – | 1.7 | – | – | – | –
O=C(NC1CCCCCC1)[C@H]1O[C@H](CNCc2ccc(Cl)c(Cl)c2)[C@@H](O)[C@@H]1O | 4.46 | 4.7 | 4.10 | 88.2 | – | –
O=C(Nc1ccc([N+](=O)[O-])cc1)[C@H]1O[C@H](CNCc2ccc(Cl)c(Cl)c2)[C@@H](O)[C@@H]1O | – | 0.8 | – | – | – | –
O=C(Nc1ccccc1)[C@H]1O[C@H](CNCc2ccc(Cl)c(Cl)c2)[C@@H](O)[C@@H]1O | – | 5.5 | – | – | – | –
OC[C@H]1O[C@H](CNC2CCCc3ccccc32)[C@@H](O)[C@@H]1O (some centres undefined) | 3.08 | – | – | 36 | 2.92 | 62
O=C(NCc1ccc(Cl)c(Cl)c1)[C@H]1O[C@H](CNCc2ccc(Cl)c(Cl)c2)[C@@H](O)[C@@H]1O | 4.52 | 0.9 | 4.64 | – | – | –
O=C(NCc1ccc(Cl)c(Cl)c1)[C@H]1O[C@H](CNC2CCCCCC2)[C@@H](O)[C@@H]1O | – | 0.4 | 4.31 | – | – | –
